Published values gathered from unrelated publications.
Compare with care: the assays were run in different laboratories.
Read-out: metabolic stability
Species: mouse
Medium: liver microsomes

O=C(O)Cc1ccccc1Nc1c(Cl)cccc1Cl  microsomal CLint: 31.2 µL/min/mg
CCN(CC)CCCOc1ccc2c(=O)c3c([nH]c2c1)CCCC3  microsomal CLint (1 µM; pH 7.4): 7.94 µL/min/mg
Cc1[nH]c(C)c(S(=O)(=O)Nc2ccc(C(F)(F)F)c(Cl)c2Cl)c1C(=O)N1CCC(F)(F)C1  microsomal CLint: 15.7 µL/min/mg
CCN(CC)CCNC(=O)c1c(C)[nH]c(/C=C2\C(=O)Nc3ccc(F)cc32)c1C  microsomal CLint: 41 µL/min/mg
CC1(C)NC(=O)N(c2ccc(F)c(OC(F)(F)F)c2)C1=O  microsomal CLint: < 7 µL/min/mg
O=c1c2ccc(Oc3ccc(OC(F)(F)F)cc3)cc2[nH]c2cc(Cl)c(F)cc12  microsomal CLint (1 µM; pH 7.4): 1.84 µL/min/mg
CC1(C(F)(F)F)NC(=O)N(c2ccc(F)c(C(F)(F)F)c2)C1=O (stereo not drawn)  microsomal CLint: < 7 µL/min/mg
CC(C)n1ncc2c(C(=O)NCC(C)(C)N(C)C)cc(C3CC3)nc21  microsomal CLint: 30.4 µL/min/mg
CCCN(CCC)CCCOc1ccc2c(=O)c3c([nH]c2c1)CCCC3  microsomal CLint (1 µM; pH 7.4): 34.1 µL/min/mg
CC(C)n1ncc2c(C(=O)NCC3(F)CNC3)cc(C3CC3)nc21  microsomal CLint: 19.8 µL/min/mg
CCCN(CCC)CCNc1ccc2c(=O)c3c([nH]c2c1)CCCC3  microsomal CLint (1 µM; pH 7.4): 81.9 µL/min/mg
O=C1NC2(CCS(=O)(=O)CC2)C(=O)N1c1ccc(F)c(C(F)(F)F)c1  microsomal CLint: < 7 µL/min/mg
O=c1c2ccc(OCc3cccc(OC(F)(F)F)c3)cc2[nH]c2cc(F)cc(Cl)c12  microsomal CLint (1 µM; pH 7.4): 7.26 µL/min/mg
CCS(=O)(=O)N1CCC2(CC1)NC(=O)N(c1ccc(F)c(C(F)(F)F)c1)C2=O  microsomal CLint: < 7 µL/min/mg
CC(C)n1ncc2c(C(=O)NC(C)(C)CN)cc(C3CC3)nc21  microsomal CLint: 19.1 µL/min/mg
CC1(C(F)F)NC(=O)N(c2ccc(F)c(C(F)(F)F)c2)C1=O (stereo not drawn)  microsomal CLint: < 7 µL/min/mg
CCN(CC)CCOc1ccc2c(=O)c3c([nH]c2c1)CCCC3  microsomal CLint (1 µM; pH 7.4): 17.7 µL/min/mg
CONC(=O)c1cccc2c1cc(C)n2-c1nc2c(c(NCc3ccccc3)n1)CCCN2  microsomal CLint (1 µM; pH 7.4): 619 µL/min/mg
